Measurements pooled from the literature.
Compare with care: the assays were run in different laboratories.
TPR: Trypanothione reductase (TPR, Trypanosoma cruzi, UniProt P28593)
PTPN12: Tyrosine-protein phosphatase non-receptor type 12 (PTPN12, Homo sapiens, UniProt Q05209)
SLC6A2: Sodium-dependent noradrenaline transporter (SLC6A2, Homo sapiens, UniProt P23975)
NPSR1: Neuropeptide S receptor (NPSR1, Homo sapiens, UniProt Q6W5P4)
Dual specificity calcium/calmodulin-dependent 3',5'-cyclic nucleotide phosphodiesterase 1B: Dual specificity calcium/calmodulin-dependent 3',5'-cyclic nucleotide phosphodiesterase 1B (Homo sapiens, UniProt Q01064)
Aldo-keto reductase family 1 member A1: Aldo-keto reductase family 1 member A1 (Rattus norvegicus, UniProt P51635)
GRM3: Metabotropic glutamate receptor 3 (GRM3, Homo sapiens, UniProt Q14832)

The IC50 of `CCN(CC)CCn1c(=N)n(CCOc2ccccc2)c2ccccc21` is reported as no more than 10 µM (TPR; enzyme activity, inhibitor).
`CN1CCN(c2ccc(Nc3ncc4cc(C#N)c(=O)n(C5CCCC5)c4n3)cc2)CC1` gave an IC50 of 4.41 µM (MAP kinase-interacting serine/threonine-protein kinase 2 (MKNK2, Homo sapiens, UniProt Q9HBH9); enzyme activity, inhibitor).
The IC50 of `O=C(Oc1cc(O)cc2c1C[C@@H](OC(=O)c1cc(O)c(O)c(O)c1)[C@@H](c1cc(O)c(O)c(O)c1)O2)c1cc(O)c(O)c(O)c1` is reported as 0.02 µM (PTPN12; enzyme activity, inhibitor).
`COc1ccc2c(Oc3ccc4c(C(=O)Nc5ccccc5N)cccc4c3)ccnc2c1` gave an IC50 of greater than 0.5 µM (Tyrosine-protein kinase Fgr (FGR, Homo sapiens, UniProt P09769); enzyme activity, inhibitor).
`C1CNCCN1` has an IC50 of greater than 100 µM (TPR; enzyme activity, inhibitor, absorbance).
With `O=C(O)c1cc(O)c2c(c1)[C@H]([C@H]1c3cc(C(=O)O)cc(O)c3C(=O)c3c(O[C@@H]4O[C@H](CO)[C@@H](O)[C@H](O)[C@H]4O)cccc31)c1cccc(O[C@@H]3O[C@H](CO)[C@@H](O)[C@H](O)[C@H]3O)c1C2=O` the IC50 was 0.4 µM (PTPN12; enzyme activity, inhibitor, fluorescence).
The IC50 of `Fc1ccc(C(c2ccc(F)cc2)c2nnnn2CCCCN2CCC(c3ccccc3)CC2)cc1` is reported as 0.675 µM (SLC6A2; transporter uptake, inhibitor).
With `COc1cccc(C2c3c(ncn(-c4ccccc4-c4ccccc4)c3=N)Oc3ccc4ccccc4c32)c1` (centres unmarked) the IC50 was 38.7 µM (NPSR1; cAMP, antagonist, TR-FRET).
`NCCCc1ccccc1` gave an IC50 of greater than 100 µM (TPR; enzyme activity, inhibitor, absorbance).
`COc1cccc(C2c3c(ncn(-c4ccc(F)cc4)c3=N)Oc3ccc4ccccc4c32)c1` (centres unmarked) has an IC50 of 3.48 µM (NPSR1; calcium signal, antagonist).
With `COc1cc(/C=C2\SC(=O)NC2=O)cc(F)c1OCCNc1nc2c(cnn2C2CCCC2)c(=O)[nH]1` the IC50 was 0.0151 µM (Dual specificity calcium/calmodulin-dependent 3',5'-cyclic nucleotide phosphodiesterase 1B; enzyme activity, inhibitor).
`COc1cccc(C2c3c(ncn(-c4cccc(C#N)c4)c3=N)Oc3ccc4ccccc4c32)c1` (centres unmarked) gave an IC50 of 19.4 µM (NPSR1; cAMP, antagonist, TR-FRET).
The IC50 of `ClCCOC(c1ccccc1)c1ccccc1` is reported as 82.9 µM (TPR; enzyme activity, inhibitor, absorbance).
`COc1ccc2nc(/N=C3/NC(=O)C(=Cc4ccccc4)S3)sc2c1` gave an IC50 of greater than 50 µM (Aldo-keto reductase family 1 member A1; enzyme activity, inhibitor, absorbance; pH 7.2).
`O=P(O)(O)OC[C@H]1O[C@@](CO)(OP(=O)(O)O)[C@@H](O)[C@@H]1O` gave an IC50 of 1.52 µM (Fructose-1,6-bisphosphatase 1 (Mus musculus, UniProt Q9QXD6, G27P); enzyme activity, inhibitor).
With `N=c1c2c(ncn1-c1ccccc1)Oc1ccc3ccccc3c1C2c1ccc2c(c1)CCO2` (centres unmarked) the IC50 was 3.07 µM (NPSR1; cAMP, antagonist, TR-FRET).
With `CN1c2c(nc(N)[nH]c2=O)NC[C@@H]1CNc1ccc(C(=O)N[C@@H](CCC(=O)O)C(=O)O)cc1` the IC50 was 0.196 µM (Folate receptor beta (FOLR2, Homo sapiens, UniProt P14207); cell-free assay, ELISA).
With `N=c1n(CCN2CCCCC2)c2ccccc2n1CC(O)COc1ccc(Cl)cc1Cl` (centres unmarked) the IC50 was no more than 10 µM (TPR; enzyme activity, inhibitor).
With `COc1ccc(-c2cc(C(N)=O)ncc2OCc2ccn(C)n2)c(F)c1` the IC50 was greater than 10 µM (GRM3; ion flux, antagonist).
`COc1cccc(C2c3c(ncn(-c4cccc(C)c4)c3=N)Oc3ccc4ccccc4c32)c1` (centres unmarked) gave an IC50 of 4.38 µM (NPSR1; calcium signal, antagonist).
`O=S(=O)(Nc1nc2cc(Cl)ccc2o1)c1cc(Cl)ccc1Cl` gave an IC50 of 4.58 µM (Fructose-1,6-bisphosphatase 1 (Mus musculus, UniProt Q9QXD6); enzyme activity, inhibitor).
`Cc1ccc(C(=O)Nc2ccc(S(=O)(=O)O)c3cc(S(=O)(=O)O)cc(S(=O)(=O)O)c23)cc1NC(=O)c1cccc(NC(=O)Nc2cccc(C(=O)Nc3cc(C(=O)Nc4ccc(S(=O)(=O)O)c5cc(S(=O)(=O)O)cc(S(=O)(=O)O)c45)ccc3C)c2)c1` gave an IC50 of 27 µM (PTPN12; enzyme activity, inhibitor, fluorescence).
`Cc1cnc(-c2ccc(-c3ccc(NC(=O)Nc4c(F)cc(F)cc4F)cc3F)c3c2C(=O)NC3)[nH]1` gave an IC50 of 0.0148 µM (Serine/threonine-protein kinase/endoribonuclease IRE2 (ERN2, Homo sapiens, UniProt Q76MJ5); enzyme activity, inhibitor).
`O=C1c2ccccc2C(=O)c2c(O)c(O)cc(O)c21` has an IC50 of 5 µM (PTPN12; enzyme activity, inhibitor).
`COc1ccccc1C1c2c(ncn(-c3ccccc3)c2=N)Oc2ccc3ccccc3c21` (centres unmarked) gave an IC50 of 5.52 µM (NPSR1; calcium signal, antagonist).
`Cc1ccc(C(O)Cn2c(=N)n(CCN3CCCCC3)c3ccccc32)cc1` (centres unmarked) has an IC50 of no more than 10 µM (TPR; enzyme activity, inhibitor).
`COc1cccc(C2c3c(ncn(-c4ccncc4)c3=N)Oc3ccc4ccccc4c32)c1` (centres unmarked) gave an IC50 of 19.4 µM (NPSR1; cAMP, antagonist, TR-FRET).
For `Clc1ccc(C(c2ccccc2)c2nnnn2CCCCN2CCN(CCCc3ccccc3)CC2)cc1` (centres unmarked), the IC50 was 0.745 µM (SLC6A2; transporter uptake, inhibitor).
For `COc1ccc(-c2nsc(NC(=O)[C@@H]3C[C@H]3C)c2C)cc1`, the IC50 was greater than 12.5 µM (GRM3; calcium signal, antagonist).
The IC50 of `COc1cccc(C2c3c(ncn(-c4ccccc4Cl)c3=N)Oc3ccc4ccccc4c32)c1` (centres unmarked) is reported as 12.2 µM (NPSR1; cAMP, antagonist, TR-FRET).
`BrCCCc1ccccc1` gave an IC50 of greater than 100 µM (TPR; enzyme activity, inhibitor, absorbance).
With `COc1ccc(-c2cc(C(N)=O)ncc2OCc2cn(C)cn2)c(F)c1` the IC50 was greater than 10 µM (GRM3; ion flux, antagonist).
`Fc1ccc(C(c2ccc(F)cc2)c2nnnn2CCCCN2CCC(Cc3ccccc3)CC2)cc1` has an IC50 of 0.298 µM (SLC6A2; transporter uptake, inhibitor).
The IC50 of `O=S1(=O)O[C@@H]2[C@H](O)[C@@H](O)[C@H](O)[C@@H](CO)[C@@H]2O1` is reported as greater than 100 µM (bglA (Thermotoga maritima, UniProt Q08638); enzyme activity, inhibitor; pH 6.8, with preincubation).
For `COc1ccc(-c2cc(C(N)=O)ncc2OCc2ccnc(OC)c2)c(F)c1`, the IC50 was greater than 10 µM (GRM3; ion flux, antagonist).
`COc1ccc(C2=NN(C3CCCCCC3)C(=O)[C@@H]3CC=CC[C@H]23)cc1-c1ccc(C(N)=O)cc1` (relative stereo) has an IC50 of greater than 10 µM (Dual specificity calcium/calmodulin-dependent 3',5'-cyclic nucleotide phosphodiesterase 1B; enzyme activity, inhibitor).
The IC50 of `COc1ccc(-c2cc(C(N)=O)ncc2OCc2noc(C)n2)c(F)c1` is reported as greater than 10 µM (GRM3; ion flux, antagonist).
For `COc1ccc(/C=C2\SC(=Nc3nc4ccc(OC)cc4s3)NC2=O)cc1`, the IC50 was 4.21 µM (Aldo-keto reductase family 1 member A1; enzyme activity, inhibitor, absorbance; pH 7.2).
